Assay outcomes from PubChem BioAssay.
Sampled rows, rich in hits. Any-hit rate of the full collection: about 2.3%.
EWS-Fli inh: EWS/Fli-driven NR0B1 reporter inhibitors, primary screen, A673 cells, NR0B1 luciferase, luminescence, MLPCN library. viability-normalised. inhibition, % at 12.6 µM. 350,000 tested, 0.67% active;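 active = mean inhibition of at least 50% after viability correction, with every replicate also passing that limit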;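 also: firefly luciferase signal divided by Alamar Blue viability fluorescence both relative to DMSO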
TROY NFkB inh: inhibitors of TROY-driven NF-kB signaling, primary screen, Q293 LMP1-TROYcd cells, NF-kB luciferase, uHTS; Q293 LMP1-TROYcd NF-kB luciferase reporter, 4 h; inhibition, % at 10 µM; 360,000 tested, 0.98% active; AID 1347056, 2019;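 active = compounds whose plate-normalised and pattern-corrected inhibition of the luciferase reporter signal at the single screening dose is 50% or more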
FN deposition inh: inhibitors of fibronectin matrix deposition, primary screen, AH1F cells, Alexa488-fibronectin fluorescence, plate reader | AH1F fibroblasts, overnight | inhibition, % at 12.6 µM | 350,000 tested, 0.086% active | AID 743247, 2014;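 active = mean inhibition across replicates of 30% or more, regardless of how many single replicates reach that level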;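 also: positive control wells lacked labelled fibronectin entirely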
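Material: AH1F fibroblasts assembling fluorescent fibronectin matrix; amount: 10000 AH1F cells/well; medium: DMEM, 2% serum; reagent: Alexa488-fibronectin, 24 nM final in well; dosing: single compound dose, delivered by pin transfer; incubation: 1 h adhesion, overnight exposure; detection: fluorescence after three HBSS washes, excitation 485 nm, emission 525 nm; measure: fibronectin deposition inhibition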
XiGFP reactiv: activators of inactive X chromosome reactivation, primary screen, imaging, XiGFP fibroblasts, GFP high-content imaging, set 2; XiGFP mouse fibroblasts, % GFP-positive cells imaging, 3 d; cells co-treated with 5-aza-dC sensitizer; scaled so ellipticine positive control = 100%; activation, % at 7.58 µM; 360,000 tested, 0.055% active;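 active = mean normalized replicate activation at least 10% and every replicate at or above 10%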;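 also: 0% = median of on-plate neutral control wells and 100% = ellipticine 6 µM median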
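System: XiGFP fibroblasts, SV40-immortalized. Medium: DMEM plus 5-aza-dC sensitizer. Doses: single point. Timing: 3 d treatment, 15 min room-temperature fixation. Control set: ellipticine 6 µM.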
TWEAK Fn14 block: inhibitors of TWEAK-Fn14 signaling, primary screen, luciferase reporter cells, uHTS. inhibition, % at 10 µM. 360,000 tested, 2% active. TWEAK-stimulated Fn14 reporter cells, luciferase luminescence, 8 h; in the data active = inhibition above about 50%
LGR2 antag: inhibitors of bursicon-induced LGR2 CRE-luciferase signal, primary screen, cell-based, HEK293, CRE-luciferase reporter, bursicon stimulation; Drosophila bursicon receptor LGR2 (rickets); bursicon-stimulated, 4 h; inhibition, % at 9.99 µM; 380,000 tested, 0.35% active;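 active = drop in luminescence signal, shown as inhibition above about 50% in the replicate tests, limit read from the data, passing the limit was not always enough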;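 also: agonist challenge used bursicon conditioned medium at about half maximal strength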
Starred values were filed as active, the others as inactive; ? = inconclusive; . = no result shown; + = active, no number.

SMILES	EWS-Fli inh	TROY NFkB inh	FN deposition inh	XiGFP reactiv	TWEAK Fn14 block	LGR2 antag
C[C@@]12C(=O)OC(=O)[C@]1(C)C1CCC2O1	0	66*	41*	0	98*	18
CC(C)(C)c1cc(NC(=O)C2CCCO2)no1 (stereo unspecified)	-53	61*	.	.	65*	-23
COC(=O)c1[nH]c2ccccc2c1NC(=O)CN1CCN(C(=O)c2ccco2)CC1	.	.	.	.	87*	.
CC(C)c1nnc(NC(=O)CCS(=O)(=O)Cc2ccccc2)s1	-9	-8	5	0	11	2
CC[C@]12c3[nH]c4cc(CCC(=O)N(C)C)ccc4c3CCN1C(=O)[C@@H](CC(=O)NCC13CC4CC(CC(C4)C1)C3)C[C@@H]2C(=O)N1CCN(C(=O)c2ccco2)CC1	19	-2	-6	0	96*	-11
COC(=O)C(C(C)=O)C1=C/C(=N\S(=O)(=O)c2ccc(C)cc2)c2ccccc2C1=O (stereo unspecified)	.	0	.	.	17	.
Cc1cc(N/N=C/c2ccccc2O)c2ccccc2n1	3	-12	6	0	-29	-11
N#C/C(=C\c1ccccc1C(=O)O)c1nc2ccccc2[nH]1	-4	3	-4	0	10	-19
CC(=O)Oc1ccc(C#C/C=C2\c3ccccc3C(=O)N2c2ccccc2)cc1	.	-23	.	.	51*	.
Oc1ccccc1-c1cc(-c2ccccc2)no1	.	-32	.	.	40	-15
COc1cccc(S(=O)(=O)N(C)C[C@@H]2Oc3ncc(C#CC(C)C)cc3C(=O)N([C@H](C)CO)C[C@@H]2C)c1	1	.	-8	-1	.	11
CO[C@@H]1CN(C)C(=O)c2cc(NC(=O)Nc3ccccc3F)ccc2OC[C@@H](C)N(CC2CC2)C[C@H]1C	0	.	-1	0	.	8
CCC(=O)Nc1ccc2c(c1)C(=O)N(C)[C@@H]1CC[C@H](CC(=O)NCc3ccccc3Cl)O[C@H]1CO2	2	.	-4	0	.	-10
C/C(=N\OC(=O)c1ccc(C)cc1)c1sc(C)nc1C	.	-70	.	.	6	.
CCOc1cc(C2c3c(n[nH]c3C)C(=O)N2c2ccc(Br)cc2)ccc1O (stereo unspecified)	.	50*	.	.	40	.
COC(=O)N/N=C/c1cccs1	3	-33	-5	0	8	10
Cc1ccc(-c2cc(=O)c3ccccc3[nH]2)cc1	-22	-62	-21	0	0	-41
C[C@@H]1CN([C@@H](C)CO)C(=O)c2cccc(NS(=O)(=O)c3ccccc3)c2O[C@@H]1CN(C)S(=O)(=O)c1cn(C)cn1	-21	.	.	0	.	11
C/C(=N\NC(=O)c1ccccc1O)c1cccs1	28	-20	1	0	73*	52*
CC(C)Cc1cc(C(=O)Nc2cccc(O)c2)no1	-39	22	-4	.	65*	41
CC(=O)Nc1nc(-c2ccc([N+](=O)[O-])cc2)cs1	-24	-41	2	0	-6	.
COc1ccccc1C#Cc1ccc2c(c1)O[C@H](CN(C)Cc1cncnc1)[C@@H](C)CN([C@H](C)CO)S2(=O)=O	5	.	.	26*	.	7
CCC(=O)N[C@@H]1CC[C@@H](CC(=O)OC)O[C@@H]1CO	-1	.	.	0	.	7
O=C1CC(NC23CC4CC(CC(C4)C2)C3)C(=O)N1c1ccc2c(c1)OCO2 (stereo unspecified)	.	56*	5	.	33	-8
C[C@@H]1CCCCO[C@H](CN(C)C(=O)Nc2ccccc2)[C@@H](C)CN([C@H](C)CO)C(=O)c2cc(NC(=O)NC3CCCCC3)ccc2O1	1	.	-7	0	.	19
SMILES	EWS-Fli inh	TROY NFkB inh	FN deposition inh	XiGFP reactiv	TWEAK Fn14 block	LGR2 antag
Cc1ccc(C)c(-c2cc(C(=O)Nc3sc(C)c(C)c3C(N)=O)c3ccccc3n2)c1	.	72*	.	.	66*	?
COc1ccc(C(=O)c2sc3nc(C)cc(-c4cccs4)c3c2N)cc1OC	4	-5	-7	25*	6	0
CC(C)NC(=O)N(C)C[C@@H]1Oc2ccc(NC(=O)NC3CCCCC3)cc2CC(=O)N([C@@H](C)CO)C[C@@H]1C	-3	.	.	0	.	-9
COC(=O)c1[nH]c2ccccc2c1NC(=O)CN1CCN(c2cccc(Cl)c2)CC1	.	31	.	.	59*	9
COc1ccccc1-c1cn(CC[C@H]2CC[C@H](NC(=O)C3CC3)[C@H](CO)O2)nn1	5	.	-3	0	.	12
CCC(=O)N(C)C[C@@H]1Oc2cc(C#CC(C)C)ccc2S(=O)(=O)N([C@H](C)CO)C[C@H]1C	10	.	.	-1	.	11
COc1cccc(CN2[C@@H](CO)[C@H](c3ccccc3)C23CN(C(=O)C2CCOCC2)C3)c1	3	.	.	0	.	5
COc1ccc(C2NCCc3cc(OC)c(OC)cc32)cc1OC (stereo unspecified)	.	-5	+	.	-24	.
COc1ccc(/C=C/C(=O)c2cc(F)ccc2OC(=O)c2ccccc2C)cc1OC	?	24	-43	3	53*	32
CC(C)(C)c1ccc(C(=O)NCCOc2ccccc2)cc1	64*	79*	1	0	89*	62*
CCC(=O)N1[C@H](C(=O)N2CCCCC2)[C@@H](CO)[C@@H]2Cn3c(cccc3=O)[C@@H]21	1	.	.	0	.	2
O=C(CC(F)(F)F)N1C[C@@H]2[C@H](c3ccccc31)[C@H](CO)N2C(=O)C1CCCC1	12	.	4	5	.	10
C=C[C@]1(C)C=C2C(=O)[C@@]3(O)OC(=O)[C@@]4(CCCC(C)(C)[C@H]34)[C@@]2(O)CC1	15	27	1	1	104*	13
N/C(=N\OC(=O)/C=C/c1ccc(Br)cc1)c1ccccn1	.	52*	-2	0	66*	?
COc1ccc(-c2nn(-c3ccccc3)cc2/C=N/O)cc1	-24	-29	3	0	-6	-10
C[C@@H]1CN([C@H](C)CO)S(=O)(=O)c2ccc(-c3ccccc3)cc2O[C@H]1CN(C)Cc1ccccn1	73*	.	-1	0	.	6
CN(C[C@H]1[C@@H](c2ccccc2)[C@H](CO)N1Cc1ccccn1)S(C)(=O)=O	3	.	3	0	.	3
COc1ccc(CCNc2oc(-c3ccco3)nc2C#N)cc1	.	-27	-6	.	13	-1
